The first data set relates to Mus musculus. Put plainly: Volume of distribution in mouse at 20 mg/kg, po administered as single dose. The data set is classed as ADME, organism-based. Further details: dose 20 mg/kg, route oral. Conditions: in vivo.
Chain of Vascular endothelial growth factor receptor 2 (P35968 whole entry): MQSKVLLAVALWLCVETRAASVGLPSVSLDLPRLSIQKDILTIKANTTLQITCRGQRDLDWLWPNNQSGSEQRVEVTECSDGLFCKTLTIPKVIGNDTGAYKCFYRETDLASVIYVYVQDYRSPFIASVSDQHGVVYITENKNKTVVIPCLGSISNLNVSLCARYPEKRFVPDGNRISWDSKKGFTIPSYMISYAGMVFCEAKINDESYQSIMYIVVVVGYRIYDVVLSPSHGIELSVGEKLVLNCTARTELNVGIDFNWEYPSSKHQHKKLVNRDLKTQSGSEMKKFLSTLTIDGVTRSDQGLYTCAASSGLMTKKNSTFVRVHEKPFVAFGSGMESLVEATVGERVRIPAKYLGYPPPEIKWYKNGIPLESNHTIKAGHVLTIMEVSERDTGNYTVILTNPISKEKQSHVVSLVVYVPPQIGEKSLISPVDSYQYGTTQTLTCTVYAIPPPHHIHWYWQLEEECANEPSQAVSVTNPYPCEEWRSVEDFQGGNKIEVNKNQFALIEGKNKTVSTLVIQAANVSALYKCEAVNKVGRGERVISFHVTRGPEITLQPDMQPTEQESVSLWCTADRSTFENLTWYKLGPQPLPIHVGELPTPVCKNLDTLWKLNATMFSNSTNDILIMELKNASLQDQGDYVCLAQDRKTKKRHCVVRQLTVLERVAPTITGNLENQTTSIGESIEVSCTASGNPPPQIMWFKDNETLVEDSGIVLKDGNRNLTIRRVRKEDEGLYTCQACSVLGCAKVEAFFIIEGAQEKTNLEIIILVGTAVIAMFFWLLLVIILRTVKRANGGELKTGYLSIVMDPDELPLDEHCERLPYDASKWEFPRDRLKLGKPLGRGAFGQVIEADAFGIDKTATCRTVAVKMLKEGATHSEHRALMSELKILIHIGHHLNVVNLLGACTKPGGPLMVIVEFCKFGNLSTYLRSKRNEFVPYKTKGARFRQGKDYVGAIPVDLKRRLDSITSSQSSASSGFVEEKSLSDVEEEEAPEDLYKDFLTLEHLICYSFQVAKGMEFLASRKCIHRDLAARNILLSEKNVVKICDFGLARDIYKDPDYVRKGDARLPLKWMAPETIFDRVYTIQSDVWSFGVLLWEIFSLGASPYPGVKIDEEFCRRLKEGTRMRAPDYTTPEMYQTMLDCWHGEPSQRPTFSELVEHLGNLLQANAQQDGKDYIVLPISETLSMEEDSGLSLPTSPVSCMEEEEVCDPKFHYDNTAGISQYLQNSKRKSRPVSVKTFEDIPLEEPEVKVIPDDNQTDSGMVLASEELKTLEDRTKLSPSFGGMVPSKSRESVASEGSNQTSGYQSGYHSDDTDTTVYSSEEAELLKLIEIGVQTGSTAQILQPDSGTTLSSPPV
Chain of Tyrosine-protein kinase ABL1 (P00519 whole entry): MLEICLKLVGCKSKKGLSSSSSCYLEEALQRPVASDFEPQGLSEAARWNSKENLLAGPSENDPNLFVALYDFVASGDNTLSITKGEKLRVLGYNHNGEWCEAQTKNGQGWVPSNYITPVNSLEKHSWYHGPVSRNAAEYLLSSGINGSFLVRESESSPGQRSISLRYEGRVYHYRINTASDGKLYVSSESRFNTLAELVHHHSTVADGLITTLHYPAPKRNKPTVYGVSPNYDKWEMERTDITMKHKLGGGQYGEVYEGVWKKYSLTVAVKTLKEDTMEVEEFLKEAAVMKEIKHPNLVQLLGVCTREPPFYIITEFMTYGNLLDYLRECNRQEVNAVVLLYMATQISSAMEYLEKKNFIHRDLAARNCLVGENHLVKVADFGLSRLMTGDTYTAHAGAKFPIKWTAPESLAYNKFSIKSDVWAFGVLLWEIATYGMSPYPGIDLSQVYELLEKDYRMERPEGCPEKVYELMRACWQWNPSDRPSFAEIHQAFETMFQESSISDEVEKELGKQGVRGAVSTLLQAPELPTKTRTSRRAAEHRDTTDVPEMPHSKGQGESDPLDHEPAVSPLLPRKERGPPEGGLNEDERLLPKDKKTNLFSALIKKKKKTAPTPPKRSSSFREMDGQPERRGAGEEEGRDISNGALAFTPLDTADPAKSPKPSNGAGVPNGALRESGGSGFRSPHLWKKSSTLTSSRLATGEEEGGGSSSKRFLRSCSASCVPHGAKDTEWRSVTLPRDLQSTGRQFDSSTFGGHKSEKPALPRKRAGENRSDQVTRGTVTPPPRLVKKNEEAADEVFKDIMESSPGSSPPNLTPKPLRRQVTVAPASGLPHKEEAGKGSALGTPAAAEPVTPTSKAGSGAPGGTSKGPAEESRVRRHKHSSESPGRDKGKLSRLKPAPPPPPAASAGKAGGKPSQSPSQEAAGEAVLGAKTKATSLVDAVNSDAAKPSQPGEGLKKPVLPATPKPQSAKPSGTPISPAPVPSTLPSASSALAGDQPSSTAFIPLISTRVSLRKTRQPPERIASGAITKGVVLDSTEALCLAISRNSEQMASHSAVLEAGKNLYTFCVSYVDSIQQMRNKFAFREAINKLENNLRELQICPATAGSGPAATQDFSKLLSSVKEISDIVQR
The compound `CNC(=O)c1cc(Oc2ccc3nc(Nc4cccc(C(C)C)c4)ncc3c2)ccn1` showed a Vd of 4.717 L/kg.

Tested on in a further data set: not listed separately
As to the kind of experiment: Apparent permeability from apical to basolateral side in human Caco2 cells. The data set is classed as ADME, cell-based. Particulars: Caco-2. On the technique in general: Caco-2 monolayers are a common model of the intestinal barrier.
What is called Papp A→B is the apparent permeability from the apical to the basolateral side of a cell layer. On to `CNC(=O)c1cc(Oc2ccc3nc(Nc4cccc(C(C)C)c4)ncc3c2)ccn1`, for which the Papp A→B is under 1 ×10⁻⁶ cm/s.
For the compound `CNC(=O)c1cc(Oc2ccc3nc(Nc4ccc(-c5cccnc5)cc4)ncc3c2)ccn1`, the Papp A→B was under 1 ×10⁻⁶ cm/s.
The same measure, in the same setting: the figure for `CNC(=O)c1cc(Oc2ccc3c(c2)nc(Nc2cccc(C(C)(C)C)c2)n3C)ccn1` is under 1 ×10⁻⁶ cm/s; for `CNC(=O)c1cc(Oc2ccc3nc(Nc4ccc(C(F)(F)F)cc4)ncc3c2)ccn1` it is under 1 ×10⁻⁶ cm/s.
On the same count and under the same terms, the figure for `CNC(=O)c1cc(Oc2ccc3nc(Nc4cccc(Br)c4)ncc3c2)ccn1` is under 1 ×10⁻⁶ cm/s.
Still for that read-out and setting: the figure for `O=C(NCCN1CCCCC1)c1cc(Oc2ccc3nc(Nc4ccc(Br)cc4)ncc3c2)ccn1` is under 1 ×10⁻⁶ cm/s; for `CNC(=O)c1cc(Oc2ccc3nc(Nc4cccc(Cl)c4)ncc3c2)ccn1` it is under 1 ×10⁻⁶ cm/s.
With `CNC(=O)c1cc(Oc2ccc3nc(Nc4cccc(C(C)(C)C)c4)ccc3c2)ccn1`, the Papp A→B is under 1 ×10⁻⁶ cm/s.
For `CNC(=O)c1cc(Oc2ccc3nc(Nc4cccc(C(C)(C)C)c4)cnc3c2)ccn1`, the Papp A→B is under 1 ×10⁻⁶ cm/s.
Still for that read-out and setting: the figure for `CNC(=O)c1cc(Oc2ccc3nc(Nc4ccc(OC(F)(F)F)cc4)ncc3c2)ccn1` is under 1 ×10⁻⁶ cm/s; for `CNC(=O)c1cc(Oc2ccc3nc(Nc4ccc(Br)cc4)ncc3c2)ccn1` it is under 1 ×10⁻⁶ cm/s.

For another data set, the target named is T1, Serine/threonine-protein kinase B-raf (Homo sapiens, UniProt P15056, V600E). Put plainly: Inhibition of N-terminus His6-tagged Braf V600E mutant expressed in insect Sf9 cells assessed as Mek phosphorylation after 2 hrs by ELISA.
T1 sequence (P15056 2-766 V600E limits assumed): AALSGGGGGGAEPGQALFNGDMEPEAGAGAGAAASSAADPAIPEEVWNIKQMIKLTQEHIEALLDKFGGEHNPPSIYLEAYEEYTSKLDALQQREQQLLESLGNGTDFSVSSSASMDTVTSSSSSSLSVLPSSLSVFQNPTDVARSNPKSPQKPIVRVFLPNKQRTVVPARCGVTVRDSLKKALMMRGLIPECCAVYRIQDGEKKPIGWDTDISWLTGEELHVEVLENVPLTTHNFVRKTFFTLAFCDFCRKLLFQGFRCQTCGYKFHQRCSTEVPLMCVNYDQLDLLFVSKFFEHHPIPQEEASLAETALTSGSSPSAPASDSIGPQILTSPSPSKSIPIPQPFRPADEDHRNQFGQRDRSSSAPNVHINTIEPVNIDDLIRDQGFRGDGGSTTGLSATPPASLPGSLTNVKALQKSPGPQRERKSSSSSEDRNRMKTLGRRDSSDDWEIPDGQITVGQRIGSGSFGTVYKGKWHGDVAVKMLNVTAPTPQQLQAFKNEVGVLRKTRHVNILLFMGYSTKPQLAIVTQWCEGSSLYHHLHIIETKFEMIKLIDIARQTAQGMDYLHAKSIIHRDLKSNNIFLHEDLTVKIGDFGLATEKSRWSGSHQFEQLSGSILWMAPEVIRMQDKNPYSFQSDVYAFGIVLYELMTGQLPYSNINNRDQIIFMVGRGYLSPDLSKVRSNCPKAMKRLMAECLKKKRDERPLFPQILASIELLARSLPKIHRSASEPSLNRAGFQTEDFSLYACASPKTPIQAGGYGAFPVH
Details: not given
In outline: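 Biochemical assay with the purified BrafV600E kinase domain, not the full-length protein.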
As a reminder, the IC50 is the concentration that inhibits the measured activity by half. For `CNC(=O)c1cc(Oc2ccc3nc(Nc4cccc(C(C)C)c4)ncc3c2)ccn1`, the IC50 amounted to 150 nM.
On the same count and under the same terms, the figure for `CNC(=O)c1cc(Oc2ccc3nc(Nc4ccc(-c5cccnc5)cc4)ncc3c2)ccn1` is 25000 nM; for `CNC(=O)c1cc(Oc2ccc3nc(Nc4ccc(C(F)(F)F)cc4)ncc3c2)ccn1` it is 67 nM; for `CNC(=O)c1cc(Oc2ccc3nc(Nc4cccc(Br)c4)ncc3c2)ccn1` it is 180 nM.
Still for that read-out and setting: for `O=C(NCCN1CCCCC1)c1cc(Oc2ccc3nc(Nc4ccc(Br)cc4)ncc3c2)ccn1` the value was 1300 nM; for `CNC(=O)c1cc(Oc2ccc3nc(Nc4cccc(Cl)c4)ncc3c2)ccn1`, 660 nM; for `CNC(=O)c1cc(Oc2ccc3nc(Nc4cccc(C(C)(C)C)c4)ccc3c2)ccn1`, 26 nM.
As to `CNC(=O)c1cc(Oc2ccc3nc(Nc4cccc(C(C)(C)C)c4)cnc3c2)ccn1`, the IC50 came out at 25 nM.
Same read-out and setting: the figure for `CNC(=O)c1cc(Oc2ccc3nc(Nc4ccc(OC(F)(F)F)cc4)ncc3c2)ccn1` is 80 nM; for `CNC(=O)c1cc(Oc2ccc3nc(Nc4ccc(Br)cc4)ncc3c2)ccn1` it is 310 nM.

Tested on in another data set: not listed separately
Put plainly: Clearance in mouse at 20 mg/kg, po administered as single dose. The data set is classed as ADME, organism-based. Further details: dose 20 mg/kg, route oral. Particulars: in vivo.
One may read the CL/F as the apparent clearance, not corrected for the fraction that reaches the circulation. `CNC(=O)c1cc(Oc2ccc3nc(Nc4cccc(C(C)C)c4)ncc3c2)ccn1` registered a CL/F of 53.1 mL/min/kg.

Tested on in a further data set: not listed separately
Put plainly: Half life in mouse at 20 mg/kg, po administered as single dose. Set-up: dose 20 mg/kg, route oral. Particulars: in vivo. The data set is classed as ADME, organism-based.
As a reminder, the half-life is the time needed for the level to fall by half in the phase considered. A lower half-life goes with rapid decline. Consider `CNC(=O)c1cc(Oc2ccc3nc(Nc4cccc(C(C)C)c4)ncc3c2)ccn1`, for which the half-life stood at 7.8 h.

The next data set concerns the target Vascular endothelial growth factor receptor 2 (Homo sapiens, UniProt P35968). Put plainly: Inhibition of KDR.
Details: not given
Put shortly: (§1)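 Selectivity profiling panel of 50 kinases spanning RTKs, STKs, TKs and AGC kinases.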
On to `CNC(=O)c1cc(Oc2ccc3nc(Nc4cccc(C(C)(C)C)c4)ccc3c2)ccn1`, for which the IC50 was under 1000 nM.
The compound `CNC(=O)c1cc(Oc2ccc3nc(Nc4cccc(C(C)(C)C)c4)cnc3c2)ccn1` returned an IC50 of under 1000 nM.

Tested on in another data set: not listed separately
Put plainly: Oral bioavailability in mouse at 20 mg/kg administered as single dose. Particulars: in vivo. The data set is classed as ADME, organism-based.
The bioavailability is the share of a dose that reaches the circulation, judged against a reference dose that is usually intravenous. Low values mean poor availability, high ones good availability. `CNC(=O)c1cc(Oc2ccc3nc(Nc4cccc(C(C)C)c4)ncc3c2)ccn1` showed a bioavailability of 35%.

The next data set has as its target Tyrosine-protein kinase ABL1 (Homo sapiens, UniProt P00519). As to the kind of experiment: Inhibition of cABL.
Details: not given
Put shortly:
as §1
`CNC(=O)c1cc(Oc2ccc3nc(Nc4cccc(C(C)(C)C)c4)ccc3c2)ccn1` came in with an IC50 of under 1000 nM.
Turning to `CNC(=O)c1cc(Oc2ccc3nc(Nc4cccc(C(C)(C)C)c4)cnc3c2)ccn1`, the IC50 was under 1000 nM.

In the next data set the target is Macrophage colony-stimulating factor 1 receptor (Homo sapiens, UniProt P07333). Put plainly: Inhibition of CSFR1.
Chain of Macrophage colony-stimulating factor 1 receptor (P07333 whole entry): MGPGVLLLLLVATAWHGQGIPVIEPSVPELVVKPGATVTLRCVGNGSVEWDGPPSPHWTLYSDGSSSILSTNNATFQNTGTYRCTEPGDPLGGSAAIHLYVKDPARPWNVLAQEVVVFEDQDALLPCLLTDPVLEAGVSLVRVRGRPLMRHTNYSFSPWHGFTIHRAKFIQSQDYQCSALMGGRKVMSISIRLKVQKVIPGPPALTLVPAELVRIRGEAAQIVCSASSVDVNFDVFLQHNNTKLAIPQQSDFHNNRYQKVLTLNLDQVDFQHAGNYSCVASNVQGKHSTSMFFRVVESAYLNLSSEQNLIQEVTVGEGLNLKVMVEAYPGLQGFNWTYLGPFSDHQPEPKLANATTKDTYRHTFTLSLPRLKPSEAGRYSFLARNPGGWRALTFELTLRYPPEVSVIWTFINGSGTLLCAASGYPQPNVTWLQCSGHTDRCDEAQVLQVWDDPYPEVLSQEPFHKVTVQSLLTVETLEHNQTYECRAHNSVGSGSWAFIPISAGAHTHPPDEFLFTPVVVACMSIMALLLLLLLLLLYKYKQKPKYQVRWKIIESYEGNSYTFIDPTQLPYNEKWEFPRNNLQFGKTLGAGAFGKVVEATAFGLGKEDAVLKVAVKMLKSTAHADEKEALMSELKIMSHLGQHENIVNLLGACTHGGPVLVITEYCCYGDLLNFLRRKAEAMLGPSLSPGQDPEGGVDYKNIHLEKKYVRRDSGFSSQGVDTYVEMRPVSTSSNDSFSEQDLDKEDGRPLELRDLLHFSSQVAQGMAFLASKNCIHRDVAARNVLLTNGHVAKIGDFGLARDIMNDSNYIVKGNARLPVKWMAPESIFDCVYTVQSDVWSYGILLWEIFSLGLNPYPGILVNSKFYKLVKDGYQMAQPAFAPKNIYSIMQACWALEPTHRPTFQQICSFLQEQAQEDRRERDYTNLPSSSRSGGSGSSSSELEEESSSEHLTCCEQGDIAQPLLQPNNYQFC
Details: not given
In outline:
as §1
Compound `CNC(=O)c1cc(Oc2ccc3nc(Nc4cccc(C(C)(C)C)c4)ccc3c2)ccn1` came in with an IC50 of under 1000 nM.
Turning to `CNC(=O)c1cc(Oc2ccc3nc(Nc4cccc(C(C)(C)C)c4)cnc3c2)ccn1`, the IC50 was under 1000 nM.

Another data set addresses T1, Serine/threonine-protein kinase B-raf. Put plainly: Inhibition of Braf V600E mutant-mediated Erk phosphorylation in human SK-MEL-28 cells after 4 hrs by Western blot analysis.
Details: not given
The class given is cell-based. On the technique in general: A western blot detects proteins with antibodies after separation by electrophoresis.
For orientation: EC50 means the midpoint of the concentration-response curve. A high value points to lower potency in that assay. As for `CNC(=O)c1cc(Oc2ccc3nc(Nc4cccc(C(C)C)c4)ncc3c2)ccn1`, the EC50 was over 10000 nM.
The compound `CNC(=O)c1cc(Oc2ccc3nc(Nc4ccc(-c5cccnc5)cc4)ncc3c2)ccn1` returned a half-maximal effective concentration (EC50) of over 10000 nM.
The same measure, in the same setting: for `CNC(=O)c1cc(Oc2ccc3nc(Nc4ccc(C(F)(F)F)cc4)ncc3c2)ccn1` the value was over 10000 nM; for `CNC(=O)c1cc(Oc2ccc3nc(Nc4cccc(Br)c4)ncc3c2)ccn1`, over 10000 nM; for `O=C(NCCN1CCCCC1)c1cc(Oc2ccc3nc(Nc4ccc(Br)cc4)ncc3c2)ccn1`, over 10000 nM.
On the same count and under the same terms, the figure for `CNC(=O)c1cc(Oc2ccc3nc(Nc4cccc(Cl)c4)ncc3c2)ccn1` is over 10000 nM; for `CNC(=O)c1cc(Oc2ccc3nc(Nc4cccc(C(C)(C)C)c4)ccc3c2)ccn1` it is over 10000 nM; for `CNC(=O)c1cc(Oc2ccc3nc(Nc4cccc(C(C)(C)C)c4)cnc3c2)ccn1` it is over 10000 nM.
As for `CNC(=O)c1cc(Oc2ccc3nc(Nc4ccc(OC(F)(F)F)cc4)ncc3c2)ccn1`, the EC50 was over 10000 nM.
Still for that read-out and setting: the figure for `CNC(=O)c1cc(Oc2ccc3nc(Nc4ccc(Br)cc4)ncc3c2)ccn1` is over 10000 nM.

For a further data set, the target named is T2, Receptor-type tyrosine-protein kinase FLT3 (Homo sapiens, UniProt P36888).
T2 sequence (P36888 whole entry): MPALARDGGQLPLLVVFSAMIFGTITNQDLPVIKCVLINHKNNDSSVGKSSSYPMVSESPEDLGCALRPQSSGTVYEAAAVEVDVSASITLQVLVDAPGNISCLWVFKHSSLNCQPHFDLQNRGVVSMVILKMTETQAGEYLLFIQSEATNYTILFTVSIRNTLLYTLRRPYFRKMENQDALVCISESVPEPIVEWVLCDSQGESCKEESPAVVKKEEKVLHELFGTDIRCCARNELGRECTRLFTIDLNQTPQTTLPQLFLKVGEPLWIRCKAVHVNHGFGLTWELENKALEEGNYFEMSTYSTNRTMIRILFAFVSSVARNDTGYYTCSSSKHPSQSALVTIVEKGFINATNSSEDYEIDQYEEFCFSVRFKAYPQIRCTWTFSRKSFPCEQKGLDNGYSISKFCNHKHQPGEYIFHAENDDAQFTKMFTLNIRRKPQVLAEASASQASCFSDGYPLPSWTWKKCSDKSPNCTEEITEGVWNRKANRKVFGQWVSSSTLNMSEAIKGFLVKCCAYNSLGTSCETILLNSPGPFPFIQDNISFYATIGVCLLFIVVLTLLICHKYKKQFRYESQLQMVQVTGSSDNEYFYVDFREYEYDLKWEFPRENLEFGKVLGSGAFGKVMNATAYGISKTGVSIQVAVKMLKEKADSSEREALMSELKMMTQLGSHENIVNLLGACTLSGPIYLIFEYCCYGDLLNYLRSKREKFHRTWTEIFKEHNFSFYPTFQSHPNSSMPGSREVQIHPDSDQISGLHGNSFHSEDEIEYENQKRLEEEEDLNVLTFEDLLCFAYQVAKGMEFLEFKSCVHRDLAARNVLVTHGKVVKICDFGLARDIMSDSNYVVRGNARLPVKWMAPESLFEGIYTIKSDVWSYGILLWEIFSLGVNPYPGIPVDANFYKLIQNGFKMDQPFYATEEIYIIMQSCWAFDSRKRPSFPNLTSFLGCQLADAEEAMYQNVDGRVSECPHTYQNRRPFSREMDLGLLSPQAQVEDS
Put plainly: Inhibition of Flt3.
Details: not given
Put shortly:
as §1
As for `CNC(=O)c1cc(Oc2ccc3nc(Nc4cccc(C(C)(C)C)c4)ccc3c2)ccn1`, the IC50 is under 1000 nM.
Still for that read-out and setting: the figure for `CNC(=O)c1cc(Oc2ccc3nc(Nc4cccc(C(C)(C)C)c4)cnc3c2)ccn1` is under 1000 nM.

Tested on in a further data set: not listed separately
As to the kind of experiment: Solubility of the compound at pH 7. Particulars: buffer. The class given is physicochemical.
By solubility is commonly meant the dissolved amount per volume that the medium holds. Low readings indicate a poorly soluble substance, high ones a readily soluble substance. The compound `CNC(=O)c1cc(Oc2ccc3nc(Nc4cccc(C(C)C)c4)ncc3c2)ccn1` came in with a solubility of under 1 µM.
As to `CNC(=O)c1cc(Oc2ccc3nc(Nc4ccc(-c5cccnc5)cc4)ncc3c2)ccn1`, the solubility was under 1 µM.
Regarding `CNC(=O)c1cc(Oc2ccc3c(c2)nc(Nc2cccc(C(C)(C)C)c2)n3C)ccn1`, the solubility is under 1 µM.
Regarding `CNC(=O)c1cc(Oc2ccc3nc(Nc4ccc(C(F)(F)F)cc4)ncc3c2)ccn1`, the solubility is under 1 µM.
Still for that read-out and setting: for `CNC(=O)c1cc(Oc2ccc3nc(Nc4cccc(Br)c4)ncc3c2)ccn1` the value was under 1 µM; for `O=C(NCCN1CCCCC1)c1cc(Oc2ccc3nc(Nc4ccc(Br)cc4)ncc3c2)ccn1`, under 1 µM.
For the compound `CNC(=O)c1cc(Oc2ccc3nc(Nc4cccc(Cl)c4)ncc3c2)ccn1`, the solubility was under 1 µM.
On the same count and under the same terms, for `CNC(=O)c1cc(Oc2ccc3nc(Nc4cccc(C(C)(C)C)c4)ccc3c2)ccn1` the value was under 1 µM; for `CNC(=O)c1cc(Oc2ccc3nc(Nc4cccc(C(C)(C)C)c4)cnc3c2)ccn1`, under 1 µM.
Same read-out and setting: for `CNC(=O)c1cc(Oc2ccc3nc(Nc4ccc(OC(F)(F)F)cc4)ncc3c2)ccn1` the value was under 1 µM; for `CNC(=O)c1cc(Oc2ccc3nc(Nc4ccc(Br)cc4)ncc3c2)ccn1`, under 1 µM.

These data come from ChEMBL document CHEMBL1949510, “Design and synthesis of 6,6-fused heterocyclic amides as raf kinase inhibitors” (Bioorg Med Chem Lett, 2012).
